# Results published in the RNAGym collection of RNA variant scans (doi:10.1038/s41586-018-0170-7).
# B1: tRNA (parent)
# chain: GUUCCGUUGGCGUAAUGGUAACGCGUCUCCCUCCUAAGGAGAAGACUGCGGGUUCGAGUCCCGUACGGAACG
# Variants of: B1
# Assay: yeast fitness, log relative to wild type (ln ratio); higher = fitter; tRNA-Arg(CCU), competitive growth, 37 C, 1 M NaCl
# How it was run: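 Genotype fitness is expressed as the natural log of its generations over those of the wild type. Each pool of the tRNA-Arg(CCU) variant library, carried on a HIS3 centromeric plasmid in BY4742 lacking the chromosomal gene, came from one of two independent transformations and grew 4 generations in SC-HIS at 30 °C before ~6.5 generations (~26.5 h) in SC-HIS 1M NaCl at 37 °C. Generation numbers used OD-scaled log2 output/input frequencies from 125 bp paired-end Illumina sequencing, combined across replicates by inverse-variance weighting.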
row,Variant,yeast fitness (ln)
1,G6U C27U C66A A70U C71U,-0.29
2,U2G G6A C46U A70U C71U,-0.449
3,G6A A43C C66A A70G,-0.154
4,U2C G6A C27U A43C C46U A69G A70U C71U,-0.359
5,G1A C46U C66U A69G A70U C71U,-0.353
6,G1A G6U C27U A43C C66A A70G C71U,-0.411
7,G1A G6U C27U C46U A70U C71U,-0.278
8,U2G C27U A43C C46U C66U A69G,-0.231
9,G1A C27U A43C C46U A69G A70U,-0.324
10,G1A U2C G6U C46U C66A A69G A70G,-0.139
11,G1A G6U C27U C46U A69G A70U,-0.299
12,U2C A43C A69G A70G,-0.0256
13,U2G C46U C66A A69G A70G,-0.0404
14,U2C G6A C66A A70U,-0.094
15,G6A C27U C66U A70U,-0.188
16,G1A U2G G6A A43C C46U C66U A70G C71U,-0.266
17,U2C G6A C66A A69G A70G C71U,-0.139
18,G1A G6U A70G C71U,-0.148
19,G6U C27U C66U A70G,-0.288
20,C27U A43C C66A A70U C71U,-0.347
21,U2G G6U A43C C46U C66A A69G A70G,-0.242
22,G1A U2G A43C C66U A69G A70G C71U,-0.457
23,G6U A43C A69G,-0.328
24,U2C G6A C27U A43C A70U,-0.108

row,Variant,yeast fitness (ln)
1,U2G A43C C46U C66A A69G A70G,-0.186
2,U2G G6A C66A C71U,-0.139
3,U2G G6A A43C C66A C71U,-0.347
4,G1A G6U C27U C46U C66A A69G C71U,-0.187
5,G1A U2C G6U C27U A43C C66U A69G A70U C71U,-0.42
6,G1A G6A A43C C46U C66U A69G A70U,-0.479
7,U2C G6A C27U C46U C66A A69G A70U C71U,-0.384
8,G1A U2C A43C C46U A69G A70U,-0.0156
9,G1A U2G G6A C27U A43C C66A A70U,-0.249
10,G1A U2G G6U C27U A43C A70U C71U,-0.415
11,U2G G6U C27U C46U C66U A69G A70U,-0.238
12,U2C C27U C46U C66U A69G A70U,-0.137
13,G1A G6U C27U C66A A70G C71U,-0.531
14,G1A C27U A43C,-0.163
15,U2C G6U C66A A70U,0.0021
16,G1A U2G A43C C66A C71U,-0.228
17,G1A U2C A69G A70G,-0.0537
18,C27U C46U C66A A69G A70U,-0.104
19,C27U C46U C66A A69G A70G,-0.124
20,G1A U2G G6U A43C C46U A69G A70U,-0.354
21,G1A U2G C27U A43C A69G A70U C71U,-0.353
22,G6U C46U C66A A69G A70G C71U,-0.414
23,G1A G6A C27U A43C A70U,-0.3
24,G1A C66A A70U C71U,-0.144

row,Variant,yeast fitness (ln)
1,G6U C27U C46U A70G C71U,-0.321
2,G1A U2G G6U C27U C46U A70G,-0.274
3,G1A U2G G6U C27U C46U A70U,-0.217
4,U2G G6A A43C C46U C66A A69G C71U,-0.341
5,G6U C27U A43C C46U C66U A69G A70G,-0.396
6,C27U C46U A70U C71U,-0.205
7,G1A U2C G6U C27U A43C C46U C66U A70U C71U,-0.315
8,U2G G6A A43C A69G A70G C71U,-0.233
9,U2C G6A C27U C66U A70U,-0.203
10,U2C G6A A43C C46U C66U A69G A70G C71U,-0.0188
11,G1A U2C G6U A70U C71U,-0.158
12,U2C A69G A70U,-0.117
13,G1A G6U,-0.0886
14,U2G C27U C46U C66A A69G A70U,-0.0493
15,G1A U2G G6A C66U A69G A70G C71U,-0.366
16,U2C G6U C27U A43C C66A A70G,-0.0266
17,G1A U2G G6A C66U C71U,-0.146
18,C27U A69G A70G C71U,-0.223
19,G1A U2G G6U C66U A69G A70U,-0.386
20,U2G G6U C46U C71U,-0.134
21,G1A U2C C27U A43C C46U C66U A70U,-0.0712
22,G1A G6U A43C C66A A69G C71U,-0.863
23,G1A U2G A43C C46U A70U C71U,-0.00171
24,U2C G6A A43C C46U A69G A70G C71U,-0.101

row,Variant,yeast fitness (ln)
1,G1A G6U C27U C66U A69G A70U C71U,-0.45
2,U2G A43C C66U A70G C71U,-0.22
3,C27U C46U C66A A69G C71U,-0.262
4,A43C C46U A69G A70U C71U,-0.273
5,G1A G6A C46U C66U A70G,-0.189
6,U2C G6U C66U A69G A70G C71U,-0.346
7,U2C G6U A43C C46U C66U A69G A70G C71U,-0.169
8,G6A C46U C66U A69G C71U,-0.0544
9,G1A U2G G6U A43C C46U C66U A70U,-0.275
10,U2C G6U A43C C66A A69G A70G,-0.029
11,U2G G6A A43C C46U C66A A69G A70U,-0.0569
12,G1A U2C G6A C27U A70U,-0.0756
13,G6U A43C C46U A69G C71U,-0.234
14,C27U C46U A69G C71U,-0.0597
15,U2G C66U A70U,-0.00968
16,G1A U2G G6A C66U A70U C71U,-0.0116
17,G1A U2C G6U A43C C46U C66A A69G A70G C71U,-0.0061
18,G1A U2C G6U A43C A70U,-0.153
19,U2C C27U A43C C66U C71U,-0.311
20,G1A C27U C66U A70U C71U,-0.342
21,G1A G6A A43C C46U A70U,-0.206
22,G6U C46U A69G,-0.397
23,U2C C27U C46U C66U C71U,-0.132
24,U2C G6A C27U A43C C46U A69G A70G C71U,-0.13

row,Variant,yeast fitness (ln)
1,U2G G6U C66A A70U C71U,-0.0189
2,U2C G6U C66A A70U C71U,-0.105
3,G1A U2G C27U A43C C66A A69G A70G C71U,-0.472
4,G6A C27U A43C C46U C66A A69G A70G,-0.229
5,A43C C66A A70G,-0.0269
6,G6U C66A A69G A70G,-0.0205
7,U2G G6U C46U C66U A69G A70U,-0.264
8,G1A U2G G6U A43C C46U C66A A70U,-0.303
9,G1A U2G C27U A43C C46U C66A A70U,-0.175
10,G1A U2G C27U A43C C46U C66A A70G,-0.178
11,G1A U2G C27U C66U A70G C71U,-0.321
12,G1A U2C G6U C27U A43C C46U A69G A70G,-0.297
13,C66U A69G A70U C71U,-0.339
14,G1A A69G A70G,-0.137
15,G1A A69G A70U,-0.0407
16,G6A C46U A69G,-0.469
17,U2G G6A C27U C46U C66A A69G A70U C71U,-0.385
18,G1A G6U A43C C66U A70U C71U,-0.38
19,U2C G6U C27U A43C C46U A69G A70U,-0.126
20,G1A G6U A43C C46U C66U A69G A70U C71U,-0.429
21,G1A U2G G6U C27U A43C C46U A69G A70U C71U,-0.41
22,A43C C46U C66U A70G,-0.0608
23,U2G G6A C66A A69G A70U,-0.0595
24,U2G G6A C27U A43C A70G,-0.186

row,Variant,yeast fitness (ln)
1,G1A G6U C27U A43C A69G C71U,-0.557
2,G1A U2G G6A C27U C46U A69G A70U C71U,-0.379
3,G1A U2G C27U A43C C46U C66A A69G A70G C71U,-0.269
4,G1A U2C A43C C46U C66U A69G A70G C71U,-0.417
5,G1A U2G C66U A70G C71U,-0.187
6,G1A G6U A43C C46U C66A A69G A70U,-0.474
7,G1A G6U C27U A43C C46U C66U A69G A70U C71U,-0.565
8,G6A C27U C46U C66U A70G,-0.0516
9,C27U C46U C66U,-0.0577
10,G1A C27U C66A A70U,-0.132
11,G1A C27U C66U A69G C71U,-0.285
12,G6A C27U A43C C66U A70G C71U,-0.302
13,U2C G6U C27U C46U C66A A70G,-0.0216
14,G6U C27U A43C C46U C66A A70G,-0.123
15,G1A U2C G6U C27U C46U C66U A70G C71U,-0.169
16,U2C G6A C27U,-0.0332
17,G1A U2G A43C C66U A69G A70G,-0.328
18,G1A G6U A43C A69G A70G,-0.54
19,U2G C27U A43C C46U C66A,-0.124
20,U2G G6U A43C C46U C66U A69G A70G,-0.267
21,U2C G6A A43C C66U A70G,-0.0213
22,G6A C27U A43C C66U A70G,-0.426
23,U2C C27U C46U A70U,-0.0474
24,U2G G6A A43C C66A A69G A70G C71U,-0.154

row,Variant,yeast fitness (ln)
1,G1A U2G C27U C66A A70G,-0.25
2,U2G C27U C46U C66U A70U,-0.0345
3,G1A G6U C27U A43C C46U A70U C71U,-0.318
4,C27U A43C C66A,-0.0618
5,C46U C66A A70U C71U,-0.022
6,U2C G6U C46U A70G,-0.0195
7,G6A C27U A43C C46U A69G C71U,-0.344
8,G1A G6U C27U C46U C66U A69G A70U,-0.454
9,G1A G6U C27U C46U C66U A69G A70G,-0.28
10,G1A U2C A70G,-0.0111
11,U2G G6A C27U C66A A69G A70U,-0.287
12,G1A U2G G6A C46U A69G A70U C71U,-0.259
13,G1A A43C C66U A69G C71U,-0.377
14,U2G A43C C46U C66A C71U,-0.148
15,G1A U2G A43C C66U C71U,-0.257
16,U2C G6U C66U A69G A70U C71U,-0.468
17,U2C C27U A43C A69G A70U C71U,-0.266
18,G1A U2G G6U C27U C46U C66U A70G,-0.437
19,U2G C27U C46U A69G A70U C71U,-0.563
20,G1A U2C G6U A43C C46U A70U,-0.0463
21,G1A U2G C27U C46U A70U,-0.293
22,G1A U2C G6U A69G A70U C71U,-0.277
23,G1A G6A A69G A70G C71U,-0.178
